PGC1a acetyl inh – inhibitors of PGC1a acetylation signal, primary screen, cell-based, U2OS, AlphaScreen, inhibitor mode. 350,000 compounds, 0.17% hits. inhibition, % at 15.6 µM. AlphaScreen anti-acetyl-lysine; with virally co-expressed GCN5 acetyltransferase;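 active means every replicate shows inhibition of at least 40%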
PAX8 reporter – inhibitors of PAX8-driven TPO luciferase reporter, primary screen, RMG-I cells, single concentration | SteadyGlo, 24 h | inhibition, % at 12.6 µM | 360,000 compounds, 1.2% hits | AID 652154, 2013;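 active means mean replicate inhibition at least 60% with every replicate also reaching 60%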;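 further: luciferase light reporting Pax8 driven TPO promoter activity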
EWS-Fli inh – EWS/Fli-driven NR0B1 reporter inhibitors, primary screen, A673 cells, NR0B1 luciferase, luminescence, MLPCN library; viability-normalised; inhibition, % at 12.6 µM; 350,000 compounds, 0.67% hits; AID 651661, 2012;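 active means mean inhibition of at least 50% after viability correction, with every replicate also passing that limit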;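 further: firefly luciferase signal divided by Alamar Blue viability fluorescence both relative to DMSO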
FN deposit inh – inhibitors of fibronectin matrix deposition, primary screen, AH1F cells, Alexa488-fibronectin fluorescence, plate reader; AH1F fibroblasts, overnight; inhibition, % at 12.6 µM; 350,000 compounds, 0.086% hits; AID 743247, 2014;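 active means mean inhibition across replicates of 30% or more, regardless of how many single replicates reach that level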
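Material: AH1F fibroblasts assembling fluorescent fibronectin matrix; amount: 10000 AH1F cells/well; medium: DMEM, 2% serum; reagent: Alexa488-fibronectin, 24 nM final in well; dosing: single compound dose, delivered by pin transfer; incubation: 1 h adhesion, overnight exposure; detection: fluorescence after three HBSS washes, excitation 485 nm, emission 525 nm; measure: fibronectin deposition inhibition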
Env fusion inh – inhibitors of HIV-1 Env-driven cell-cell fusion, primary screen, HeLa-JRFL effector, CEM21 target cells, luciferase. inhibition, % at 12.3 µM. 360,000 compounds, 1.1% hits. AID 651610, 2012;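 active means mean replicate inhibition score of at least 50 and every replicate individually at or above 50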
F508del corr – F508del CFTR correction, initial screen, CFBE line, single point; CFBE cells, YFP halide quenching; stimulated with forskolin plus potentiator P3; % fluorescence drop versus neutral controls; activity (quench increase), % at 7.58 µM; AID 720511, 2013; 350,000 compounds, 0.36% hits;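 active means mean added fluorescence quench of at least 8% versus neutral control, with both replicates also reaching 8%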;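 further: cells transiently co-express mutant CFTR-F508del with the halide-sensitive YFP; corrector assay measuring rescue of mutant channel to the surface after 24 h compound exposure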
Numbers stand for hits; – = inactive; ? = inconclusive; · = no result shown; [ ] = remark or other dose. Shown are actives, neighbours in structure and some others; about 2.3% of the full set was active somewhere.

SMILES	PGC1a acetyl inh	PAX8 reporter	EWS-Fli inh	FN deposit inh	Env fusion inh	F508del corr
Cc1nc2nc(C)c(CCC(=O)N3CCN(c4ccccn4)CC3)c(C)n2n1	–	·	·	–	–	·
COc1cccc(-c2nc3ccccc3s2)c1	–	·	·	·	·	·
COc1ccc(CNC(=O)CN(Cc2ccccc2)S(=O)(=O)c2ccc(Cl)cc2)cc1	–	·	·	–	–	·
CO[C@H]1CN(C)C(=O)c2cc(NS(=O)(=O)c3ccccc3Cl)ccc2OC[C@H](C)NC[C@H]1C	–	·	–	–	–	–
C[C@@H]1CN([C@H](C)CO)C(=O)c2cc(N(C)C)ccc2O[C@@H](C)CCCCO[C@H]1CN(C)S(=O)(=O)c1ccc(Cl)cc1	–	–	–	·	–	–
CC(=O)NCCNC(=O)C1Cc2c(-c3cccc(NC(C)=O)c3)ccnc2O1 (stereo not drawn)	·	–	–	–	–	–
CCCCOc1ccc(/C=C/C(=O)Nc2ccc([N+](=O)[O-])cc2C)cc1	·	–	·	–	–	·
CN1C[C@@H]2[C@H](c3ccccc31)[C@H](CO)N2C(=O)Nc1ccccc1	–	–	–	·	·	–
O=c1[nH][nH]cc1C=Nc1ccccc1O	·	–	·	·	72	·
O=C(CN1C(=O)c2ccccc2S1(=O)=O)c1ccc2c(c1)OCCCO2	–	103.7	88.7	–	90.7	–
O=S(=O)(c1ccc(F)cc1)N1CC[C@@H]2[C@@H](CO)Nc3ccc(-c4ccc(F)cc4)cc3[C@@H]21	–	–	–	–	·	16
CCOC(=O)C(c1ccccc1)C(Nc1cc(C(F)(F)F)cc(C(F)(F)F)c1)c1ccccn1 (stereo not drawn)	–	–	–	–	67	–
Cc1ccc(S(=O)(=O)c2ncccc2N)cc1	–	–	–	–	–	–
C[C@@H]1CN([C@H](C)CO)C(=O)c2cccc(NS(=O)(=O)c3ccc(F)cc3)c2O[C@@H]1CN(C)Cc1ccc(C(F)(F)F)cc1	–	–	–	·	77.3[16.7 µM]	–
Cc1cc(C)c(S(=O)(=O)Nc2ccccn2)c(C)c1	–	–	–	–	–	–
CCn1c2ccccc2c2cc(/C=N/n3cnnc3)ccc21	–	·	·	·	·	·
CCC1=Nc2cc(C(=O)NCC3CCCO3)ccc2Sc2ccc(Cl)cc21 (stereo not drawn)	–	–	57.3	–	–	14.8
CCCOc1cc(N(CC)CC)ccc1/C=C(/C#N)c1nc2ccc(C)cc2[nH]1	–	·	–	·	·	34
COc1ccc(CN(Cc2cccn2C)S(=O)(=O)c2ccccc2)cc1	74	–	–	–	–	–
Cc1ccc(S(=O)(=O)Nc2ccc3c(c2)nc(CCN2CCCC2)n3C)cc1	–	93.6	–	–	–	–
C[C@@H]1CN([C@@H](C)CO)C(=O)c2cc(NS(=O)(=O)c3ccc(F)cc3)ccc2O[C@@H](C)CCCCO[C@@H]1CN(C)C(=O)Nc1cccc2ccccc12	–	–	–	–	–	–
Cc1ccc(S(=O)(=O)N(C)C[C@@H]2OCCCC[C@H](C)Oc3ccc(NC(=O)Nc4ccc(F)cc4)cc3C(=O)N([C@H](C)CO)C[C@@H]2C)cc1	–	60.7	–	–	–	–
CC(=NNC(=S)SCc1ccccc1)c1ccccn1	·	–	–	–	79	–
C=C1CCN([C@H](C(=O)OCc2cccc(C)c2)C(C)C)S(=O)(=O)c2ccccc21	·	–	–	–	75.8	–
Cc1ccc(S(=O)(=O)N2[C@H](C(C)C)[C@H]3[C@H]4C(=O)N(c5ccccc5)C(=O)[C@H]4CC(=O)[C@H]3[C@@H]2c2ccccc2)cc1	–	–	–	–	59	–
SMILES	PGC1a acetyl inh	PAX8 reporter	EWS-Fli inh	FN deposit inh	Env fusion inh	F508del corr
CCC(=O)N1[C@H](CO)[C@H](c2ccc(-c3ccccc3)cc2)[C@@H]1CNC(=O)COC	–	–	–	–	·	–
O=C(C[C@H]1CC[C@H]2[C@@H](COC[C@H](O)CN2C(=O)Nc2ccc(Cl)c(Cl)c2)O1)NCc1ccncc1	–	–	–	–	70.4[16.7 µM]	–
CCCOc1ccccc1C1NC(=O)NC(C)=C1C(=O)OCc1ccccc1 (stereo not drawn)	–	·	·	·	·	·
Cc1ccc(S(=O)(=O)c2ncccc2[N+](=O)[O-])cc1	·	108.8	–	–	–	–
C#CCn1c(S(=O)(=O)Cc2ccc(OC)cc2)nc(-c2ccccc2)c1-c1ccccc1	–	·	·	–	82.3	·
C[C@H]1CN([C@@H](C)CO)C(=O)c2c(c3ccccc3n2C)-c2ccccc2CO[C@H]1CN(C)C(=O)Nc1cccc(F)c1	·	–	–	–	88	–
Cn1cccc1/C=C1\SC(=Nc2cccc(O)c2)NC1=O	–	–	–	–	–	9.1
CC1(C(=O)Nc2cccc(C#N)c2)CCN1C(=O)Cc1ccc(-c2ccccc2)cc1 (stereo not drawn)	–	–	–	–	–	–
CC1=C(C(=O)OCc2ccc3c(c2)OCO3)C(c2ccccc2OCc2ccccc2)NC(=O)N1 (stereo not drawn)	–	·	·	–	60.9	·
CCCC#Cc1ccc([C@@H]2[C@@H](CO)N3CCCCN(S(=O)(=O)Cc4ccccc4)C[C@@H]23)cc1	–	–	–	·	·	–
O=C(Nc1ccc(F)cc1)N[C@H]1CC[C@@H](CCNC(=O)c2cc(Cl)cc(Cl)c2)O[C@@H]1CO	–	–	–	·	–	–
CCC(=O)Nc1ccc2c(c1)C(=O)N(C)C[C@H](OC)[C@@H](C)CN(C(=O)CC)[C@@H](C)CO2	–	·	–	–	–	–
COc1ccc(C2N(C(C)=O)CCN2S(=O)(=O)c2ccc(C)cc2)cc1 (stereo not drawn)	–	–	–	–	–	–
NC(c1csc(NC(=O)Nc2cccc(Cl)c2)n1)c1ccccc1Cl (stereo not drawn)	–	–	–	–	75.6	–
CO[C@@H]1CN(C)C(=O)c2cc(NC(=O)Nc3cccc(F)c3)ccc2OC[C@H](C)N(C(=O)C2CC2)C[C@@H]1C	–	–	–	–	–	–
C[C@@H]1CCCCO[C@H](CN(C)C(=O)NC2CCCCC2)[C@H](C)CN([C@@H](C)CO)C(=O)c2cc(NC(=O)Nc3ccc(C(F)(F)F)cc3)ccc2O1	–	71.4	–	·	–	–
CC(=O)c1cccc(-c2ccnc3c2CC(C(=O)NCc2ccc(F)c(F)c2)O3)c1 (stereo not drawn)	·	?	65	–	–	–
CCC(=O)N1[C@H](C(=O)Nc2ccccc2)[C@@H](CO)[C@@H]2Cn3c(ccc(C4=CCCC4)c3=O)[C@@H]21	·	–	–	·	·	–
COc1ccc(NC(=O)O[C@H]2[C@H](OC(=O)Nc3ccc4c(c3)OCO4)[C@H](OC(=O)Nc3ccc4c(c3)OCO4)[C@@H](OC)O[C@@H]2CO)cc1	–	–	–	·	–	–

Screens from PubChem BioAssay.
